Laboratory results taken from ChEMBL document CHEMBL3992563, “Piperazines as nootropic agents: New derivatives of the potent cognition-enhancer DM235 carrying hydrophilic substituents” (Bioorg Med Chem, 2017).

Key:
Mus musculus [1] = test: Cognition enhancing effect in sc dosed CD-1 albino mouse assessed as reversal of scopolamine-induced amnesia treated 20 mins prior to training session followed by scopolamine challenge immediately after training session by passive avoidance test; assay type: functional; conditions: CD-1, sc, read-out: MED
Procedure, shortened: (§1)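 Mouse passive-avoidance test using a modified Jarvik–Kopp protocol. Drug in saline with 10% DMSO, given s.c. 20 min before training in a 1:10 dilution series up to 10 mg/kg. Scopolamine 1.5 mg/kg i.p. given right after the punishment/training session. Saline controls got an extra saline injection. Each value is the mean of 12–14 mice; the read-out is minimal effective dose.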

Mus musculus [2] = test: Toxicity in sc dosed CD-1 albino mouse assessed as effect on spontaneous motility at cognition enhancing MED by hole-board test; assay type: organism-based; conditions: in vivo
[3] = Half life in Sprague-Dawley rat plasma at 1 uM by LC-MS/MS analysis; assay type: ADME, cell-free
Procedure, shortened: (§2)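 Analyte at 1 µM final in PBS or in plasma from male Sprague-Dawley rats (plasma stored at −80 °C), incubated at 37 °C. Sampled in triplicate at 0, 30, 60 and 120 min, then internal standard added. Quantified by ESI-positive LC-MS/MS in MRM mode (C18 column, formic acid/acetonitrile gradient) against calibration from 0–1.00 µM. Enalapril checked plasma hydrolytic activity; t1/2 extrapolated from concentration-time curves.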

[4] = Half life in PBS at 1 uM by LC-MS/MS analysis; assay type: physicochemical; procedure, shortened: as §2
[5] = Stability in Sprague-Dawley rat plasma assessed as parent compound remaining at 1 uM after 2 hrs by LC-MS/MS analysis; assay type: ADME, cell-free; conditions: read-out: Stability; procedure, shortened: as §2
Mus musculus [6] = test: Toxicity in sc dosed CD-1 albino mouse assessed as gross behavior abnormality at cognition enhancing MED; assay type: organism-based; conditions: in vivo
Mus musculus [7] = test: Toxicity in sc dosed CD-1 albino mouse assessed as effect on motor co-ordination at cognition enhancing MED by rota rod test; assay type: organism-based; conditions: in vivo
Plasma [8] = test: Drug metabolism in Sprague-Dawley rat plasma assessed as 1-(4-Benzoyl-3-(hydroxymethyl)piperazin-1-yl)propan-1-one formation at 1 uM after 60 mins by LC-MS/MS analysis; assay type: ADME, cell-free; conditions: 1 h; procedure, shortened: as §2
Mus musculus [9] = test: Cognition enhancing effect in ip dosed mouse assessed as reversal of scopolamine-induced amnesia treated 20 mins prior to training session followed by scopolamine challenge immediately after training session by passive avoidance test; assay type: functional; conditions: read-out: MED
Mus musculus [10] = test: Cognition enhancing effect in sc dosed CD-1 albino mouse assessed as reversal of scopolamine-induced amnesia by measuring difference between training session and retention session time at MED treated 20 mins prior to training session followed by scopolamine challenge immediately after training session by passive avoidance test; assay type: functional; procedure, shortened: as §1
Mus musculus [11] = test: Potency index, ratio of piracetam MED to compound MED for cognition enhancing effect in sc dosed CD-1 albino mouse; assay type: functional
Plasma [12] = test: Drug metabolism in Sprague-Dawley rat plasma assessed as 1-(4-Benzoyl-2-(hydroxymethyl)piperazin-1-yl)propan-1-one formation at 1 uM after 60 mins by LC-MS/MS analysis; assay type: ADME, cell-free; conditions: 1 h; procedure, shortened: as §2
Plasma [13] = test: Drug level in Sprague-Dawley rat plasma treated with (4-Benzoyl-1-propionylpiperazin-2-yl)methyl acetate at 1 uM after 60 mins by LC-MS/MS analysis; assay type: ADME, cell-free; conditions: 1 h; procedure, shortened: as §2
[14] = Stability in Sprague-Dawley rat plasma assessed as parent compound remaining at 1 uM after 60 mins by LC-MS/MS analysis; assay type: ADME, cell-free; conditions: read-out: Stability; procedure, shortened: as §2
Mus musculus [15] = test: Cognition enhancing effect in […] mouse assessed as reversal of scopolamine-induced amnesia by measuring difference between training session and retention session time at MED treated 20 mins prior to training session followed by scopolamine challenge immediately after training session by passive avoidance test
Plasma [16] = test: Drug metabolism in Sprague-Dawley rat plasma assessed as 1-(4-(4-Fluorophenylsulfonyl)-3-(hydroxymethyl)piperazin-1-yl)ethanone formation at 1 uM after 60 mins by LC-MS/MS analysis; assay type: ADME, cell-free; conditions: 1 h; procedure, shortened: as §2
Plasma [17] = test: Drug metabolism in Sprague-Dawley rat plasma assessed as 1-(4-(4-Fluorophenylsulfonyl)-2-(hydroxymethyl)piperazin-1-yl)ethanone formation at 1 uM after 60 mins by LC-MS/MS analysis; assay type: ADME, cell-free; conditions: 1 h; procedure, shortened: as §2

Structure (SMILES) | minimal effective dose (Mus musculus [1]) | Activity (Mus musculus [2]) | half-life at 1 µM [3] | half-life at 1 µM [4] | Activity (Mus musculus [6]) | Activity (Mus musculus [7]) | minimal effective dose (Mus musculus [9]) | Time (Mus musculus [10]) | Ratio (Mus musculus [11]) | other results
CCC(=O)N1CCN(C(=O)c2ccccc2)C(COC(C)=O)C1 (stereo not drawn) | > 10 mg/kg | Non-Toxic | 1.67 h | ≥ 4 h | Non-Toxic | Non-Toxic | – | – | – | remaining at 2 h, 1 µM [5]: 50%; Drug metabolism (Plasma [8]): Metabolite_Detected
CC(=O)N1CCN(S(=O)(=O)c2ccc(F)cc2)CC1 | – | – | ≥ 4 h | ≥ 4 h | – | – | 0.01 mg/kg | – | – | –
CCC(=O)N1CCN(C(=O)c2ccccc2)CC1COC(C)=O (stereo not drawn) | 1 mg/kg | Non-Toxic | 2.57 h | ≥ 4 h | Non-Toxic | Non-Toxic | – | 62.2 s | 3 - 300 | remaining at 2 h, 1 µM [5]: 60%; Drug metabolism (Plasma [12]): Metabolite_Detected
CC(=O)NC1CCN(S(=O)(=O)c2ccc(F)cc2)CC1 [SAPUNIFIRAM] | – | – | – | – | – | – | 0.01 mg/kg | – | – | –
CCOC(=O)[C@H](CCc1ccccc1)N[C@@H](C)C(=O)N1CCC[C@H]1C(=O)O [ENALAPRIL] | – | – | 1.57 h | ≥ 4 h | – | – | – | – | – | –
O=C1CCC2CN(S(=O)(=O)c3ccc(F)cc3)CCN12 (stereo not drawn) [UNIFIRAM] | – | – | – | – | – | – | 0.001 mg/kg | – | – | –
CCC(=O)N1CCN(C(=O)c2ccccc2)CC1CO (stereo not drawn) | 10 mg/kg | Non-Toxic | ≥ 4 h | ≥ 4 h | Non-Toxic | Non-Toxic | – | 72.7 s | 3 - 300 | Drug metabolism (Plasma [13]): Metabolite_Detected
CCOC(=O)C1CN(C(=O)c2ccccc2)CCN1C(=O)CC (stereo not drawn) | 1 mg/kg | Non-Toxic | 0.2 h | ≥ 4 h | Non-Toxic | Non-Toxic | – | 51.1 s | 3 - 300 | remaining at 1 h, 1 µM [14]: < 50%
CC(=O)OC[C@H]1CN(C(C)=O)CCN1S(=O)(=O)c1ccc(F)cc1 | 1 mg/kg | – | – | – | – | – | – | 70.6 s | – | –
CCC(=O)N1CCN(C(=O)c2ccccc2)C(C)C1 (stereo not drawn) | – | – | – | – | – | – | 0.1 mg/kg | – | – | Time (Mus musculus [15]): 60.2 s
CC(=O)N1CCN(S(=O)(=O)c2ccc(F)cc2)C(C)C1 (stereo not drawn) | – | – | – | – | – | – | 0.1 mg/kg | – | – | Time (Mus musculus [15]): 82.6 s
CC(=O)OC[C@@H]1CN(C(C)=O)CCN1S(=O)(=O)c1ccc(F)cc1 | 1 mg/kg | – | – | – | – | – | – | 64.5 s | – | –
CCC(=O)N1CCN(C(=O)c2ccccc2)[C@@H](CO)C1 | 1 mg/kg | – | – | – | – | – | – | 55 s | – | –
CC(=O)N1CCN(S(=O)(=O)c2ccc(F)cc2)CC1C (stereo not drawn) | – | – | – | – | – | – | 1 mg/kg | – | – | Time (Mus musculus [15]): 83.9 s
CCOC(=O)C1CN(C(C)=O)CCN1S(=O)(=O)c1ccc(F)cc1 (stereo not drawn) | 0.1 mg/kg | Non-Toxic | 0.35 h | ≥ 4 h | Non-Toxic | Non-Toxic | – | 55.7 s | 3 - 300 | remaining at 1 h, 1 µM [14]: < 50%
NC(=O)CN1CCCC1=O [PIRACETAM] | – | – | – | – | – | – | 30 mg/kg | – | – | Time (Mus musculus [15]): 82.4 s
CCC(=O)N1CCN(C(=O)c2ccccc2)C(COC)C1 (stereo not drawn) | 1 mg/kg | Non-Toxic | ≥ 4 h | ≥ 4 h | Non-Toxic | Non-Toxic | – | 73.4 s | 3 - 300 | –
CCOC(=O)C1CN(C(=O)CC)CCN1C(=O)c1ccccc1 (stereo not drawn) | 1 mg/kg | Non-Toxic | 0.433 h | ≥ 4 h | Non-Toxic | Non-Toxic | – | 56.6 s | 3 - 300 | remaining at 1 h, 1 µM [14]: < 50%
COCC1CN(S(=O)(=O)c2ccc(F)cc2)CCN1C(C)=O (stereo not drawn) | > 10 mg/kg | Non-Toxic | ≥ 4 h | ≥ 4 h | Non-Toxic | Non-Toxic | – | – | – | –
CCC(=O)N1CCN(C(=O)c2ccccc2)CC1 [SUNIFIRAM] | – | – | ≥ 4 h | ≥ 4 h | – | – | 0.001 mg/kg | – | – | –
COCC1CN(C(C)=O)CCN1S(=O)(=O)c1ccc(F)cc1 (stereo not drawn) | 1 mg/kg | Non-Toxic | ≥ 4 h | ≥ 4 h | Non-Toxic | Non-Toxic | – | 76.5 s | 3 - 300 | –
CCC(=O)N1CCN(C(=O)c2ccccc2)CC1COC (stereo not drawn) | 10 mg/kg | Non-Toxic | ≥ 4 h | ≥ 4 h | Non-Toxic | Non-Toxic | – | 79.7 s | 3 - 300 | –
CC(=O)OCC1CN(C(C)=O)CCN1S(=O)(=O)c1ccc(F)cc1 (stereo not drawn) | 0.1 mg/kg | Non-Toxic | 0.483 h | ≥ 4 h | Non-Toxic | Non-Toxic | – | 56.8 s | 3 - 300 | remaining at 2 h, 1 µM [5]: ≤ 10%; Drug metabolism (Plasma [16]): Metabolite_Detected
CCC(=O)N1CCN(C(=O)c2ccccc2)CC1C (stereo not drawn) | – | – | – | – | – | – | > 10 mg/kg | – | – | –
CC(=O)OCC1CN(S(=O)(=O)c2ccc(F)cc2)CCN1C(C)=O (stereo not drawn) | > 10 mg/kg | Non-Toxic | 0.5 h | ≥ 4 h | Non-Toxic | Non-Toxic | – | – | – | remaining at 2 h, 1 µM [5]: ≤ 10%; Drug metabolism (Plasma [17]): Metabolite_Detected
CCC(=O)N1CCN(C(=O)c2ccccc2)[C@H](CO)C1 | 1 mg/kg | – | – | – | – | – | – | 58.8 s | – | –
CCOC(=O)C1CN(S(=O)(=O)c2ccc(F)cc2)CCN1C(C)=O (stereo not drawn) | 1 mg/kg | Non-Toxic | 0.617 h | ≥ 4 h | Non-Toxic | Non-Toxic | – | 50.1 s | 3 - 300 | remaining at 1 h, 1 µM [14]: < 50%
